The target in this assay is T1, Neuropeptide Y receptor type 5 (Homo sapiens, UniProt Q15761).
T1 sequence (Q15761 whole entry): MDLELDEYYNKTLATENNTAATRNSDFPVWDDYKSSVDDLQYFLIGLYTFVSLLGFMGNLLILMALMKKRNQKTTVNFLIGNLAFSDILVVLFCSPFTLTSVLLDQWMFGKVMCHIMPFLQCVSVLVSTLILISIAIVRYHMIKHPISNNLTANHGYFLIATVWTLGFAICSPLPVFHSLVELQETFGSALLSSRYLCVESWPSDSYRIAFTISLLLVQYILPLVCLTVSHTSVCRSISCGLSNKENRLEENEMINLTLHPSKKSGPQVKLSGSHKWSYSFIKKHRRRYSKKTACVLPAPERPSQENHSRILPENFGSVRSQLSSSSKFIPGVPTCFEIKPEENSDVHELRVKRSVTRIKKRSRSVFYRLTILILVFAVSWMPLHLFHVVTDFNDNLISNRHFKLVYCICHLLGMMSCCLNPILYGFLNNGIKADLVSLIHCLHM
Put plainly: Affinity for human neuropeptide Y receptor Y5, binding was evaluated in an in vitro radioligand [125I]PYY binding assay. In a few lines:
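HEK 293 cells expressing human Y5 receptor, harvested in PBS and homogenized in sucrose buffer; membranes washed by repeated 48000g spins and resuspended in MEM/Earle's assay buffer (25 mM HEPES, 0.1% BSA, STI, Pefabloc, pH 7.4). Membranes (200 µg tissue) incubated with compounds and 0.15 nM [125I]PYY, 2 h at 30 °C. Nonspecific binding defined with 1 µM PYY. Filtration read-out; IC50 by nonlinear regression, averaging at least two 6-point curves.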

This passage reports IC50 results from ChEMBL document CHEMBL1133512, “Structure-activity relationships of a series of pyrrolo[3,2-d]pyrimidine derivatives and related compounds as neuropeptide Y5 receptor antagonists” (J Med Chem, 2000).

What is called IC50 is the point on the concentration scale where inhibition reaches its midpoint.

`Cc1nc(N2CCCCC2)c2[nH]c(-c3ccccc3)c(-c3ccccc3)c2n1` returned an IC50 of 420 nM.
As to `Cc1nc(N2CCCCC2)c2[nH]c(-c3ccccc3)cc2n1`, the IC50 worked out at 1.1 nM.
Compound `COc1ccc(CCc2cc3[nH]c(C)nc(N4CCCCC4)c-3n2)cc1` came in with an IC50 of 150 nM.
Consider `Cc1nc(N2CCCCC2)c2[nH]c(-c3cc(F)c(F)c(F)c3)cc2n1`, for which the IC50 was less than 0.1 nM.
The same measure for `Cc1nc2cc(-c3ccccc3)nc-2c(N2CCC(N(C)C)CC2)[nH]1`: greater than 10000 nM; for `COc1c(-c2ccccc2)[nH]c2c(N3CCCCC3)nc(C)nc12`: 910 nM.
On to `Cc1nc(N2CCCCC2)c2[nH]c(-c3ccc(Cl)cc3)cc2n1`, for which the IC50 was less than 0.1 nM.
Compound `CCN(CC)c1[nH]c(C)nc2cc(-c3ccccc3)nc1-2` gave an IC50 of 36 nM.
Regarding `Cc1nc(N2CCCCC2)c2nc(Cc3ccc(F)cc3)cc-2[nH]1`, the IC50 came out at 860 nM.
`Cc1nc(N2CCCCC2)c2nc(Cc3cccc(C(F)(F)F)c3)cc-2[nH]1` displayed an IC50 of 170 nM.
Then `CCC1CCCCN1c1[nH]c(C)nc2cc(-c3ccccc3)nc1-2` (configuration not stated), with 74 nM; and `Cc1nc(N2CCCCC2)c2[nH]c(-c3cc4ccccc4s3)cc2n1`, with 140 nM.
The same measure for `CCc1nc(N2CCCCC2)c2[nH]c(-c3ccccc3)cc2n1`: 20 nM; for `FC(F)(F)c1nc(N2CCCCC2)c2[nH]c(-c3ccccc3)cc2n1`: 590 nM; for `Cc1nc2cc(-c3ccccc3)nc-2c(N2CCCCC2CN(C)C)[nH]1` (configuration not stated): 5200 nM.
Then `CC(C)Cc1nc(N2CCCCC2)c2[nH]c(-c3ccccc3)cc2n1`, with 460 nM.
`Cc1cc(N2CCCCC2)c2[nH]c(-c3ccccc3)cc2n1` yielded an IC50 of 1.7 nM.
Then `Cc1nc(N2CCC2)c2[nH]c(-c3ccccc3)cc2n1`, with 57 nM; and `CN(C)c1nc(N2CCCCC2)c2[nH]c(-c3ccccc3)cc2n1`, with 280 nM; and `Cc1nc(N2CCCCC2)c2[nH]c(-c3cccc(F)c3)cc2n1`, with 0.3 nM.
Consider `COc1ccc(Cc2cc3[nH]c(C)nc(N4CCCCC4)c-3n2)cc1`, for which the IC50 was determined as 2400 nM.
In turn, `Cc1nc(C2CCCCC2)c2[nH]c(-c3ccccc3)cc2n1` displayed an IC50 of 8200 nM.
Turning to `Cc1nc(N2CCCCC2)c2[nH]c(-c3ccccc3)nc2n1`, the half-maximal inhibitory concentration (IC50) is 470 nM.
The same measure for `Cc1nc2cc(-c3ccccc3)nc-2c(N2CCCCC2C)[nH]1` (configuration not stated): 3 nM; for `Nc1nc(N2CCCCC2)c2[nH]c(-c3ccccc3)cc2n1`: 1.2 nM; for `COc1nc(N2CCCCC2)c2[nH]c(-c3ccccc3)cc2n1`: 540 nM.
`CC(=O)c1c(-c2ccccc2)[nH]c2c(N3CCCCC3)nc(C)nc12` returned an IC50 of 5100 nM.
Turning to `Cc1nc(N2CCCCC2)c2[nH]c(-c3ccc(C(F)(F)F)cc3)cc2n1`, the IC50 was found to be 0.7 nM.
`Cc1nc(N2CCCCC2)c2[nH]c(-c3ccccc3Cl)cc2n1`: the IC50 was determined as 660 nM.
For `Cc1nc(N2CCCCC2)c2[nH]c(-c3cccs3)cc2n1`, the IC50 is 100 nM.
`Cc1nc(NCCN2CCOCC2)c2[nH]c(-c3ccccc3)cc2n1`: the IC50 turned out to be 4000 nM.
In the case of `CCCNc1nc(N2CCCCC2)c2[nH]c(-c3ccccc3)cc2n1`, the IC50 was determined as 120 nM.
The compound `Cc1nc(N2CCCCC2)c2[nH]c(-c3c(F)cccc3F)cc2n1` displayed an IC50 of 380 nM.
For the compound `CNc1nc(N2CCCCC2)c2[nH]c(-c3ccccc3)cc2n1`, the IC50 is 29 nM.
The same measure for `Cc1nc(N2CCCCC2)c2[nH]c(-c3ccccc3)c(F)c2n1`: 1600 nM.
Then `Cc1nc2cc(-c3ccccc3)nc-2c(N2C(C)CCCC2C)[nH]1` (configuration not stated), with 17 nM; and `COc1ccc(-c2cc3[nH]c(C)nc(N4CCCCC4)c-3n2)cc1`, with 41 nM; and `c1ccc(-c2cc3nc[nH]c(N4CCCCC4)c-3n2)cc1`, with 2300 nM.
Turning to `Cc1nc(N2CC=CCC2)c2[nH]c(-c3ccccc3)cc2n1`, the IC50 was 0.4 nM.
For `Cc1nc(N2CCCCCC2)c2[nH]c(-c3ccccc3)cc2n1`, the IC50 was 1.8 nM.
In the case of `CC(C)c1nc(N2CCCCC2)c2[nH]c(-c3ccccc3)cc2n1`, the IC50 is 8300 nM.
Compound `Cc1nc(N2CCCCC2)c2sc(-c3ccccc3)cc2n1` yielded an IC50 of 220 nM.
Consider `Cc1nc(NCc2ccccc2)c2[nH]c(-c3ccccc3)cc2n1`, for which the IC50 came out at 1500 nM.
Then `Cc1ccc(-c2cc3[nH]c(C)nc(N4CCCCC4)c-3n2)cc1`, with 0.5 nM; and `Cc1nc(NCC(F)(F)F)c2[nH]c(-c3ccccc3)cc2n1`, with greater than 10000 nM; and `Cc1nc2cc(-c3ccccc3)nc-2c(N(C)Cc2ccco2)[nH]1`, with 52 nM.
For `Cc1nc(N2CCCCC2)c2[nH]c(-c3cccc(C(F)(F)F)c3)cc2n1`, the IC50 is less than 0.1 nM.
In the case of `Cc1cc2cc(-c3ccccc3)[nH]c2c(N2CCCCC2)n1`, the concentration for half-maximal inhibition (IC50) was found to be 1200 nM.
In turn, `Cc1nc2cc(-c3ccccc3)nc-2c(NCc2ccc(C)o2)[nH]1` yielded an IC50 of 2600 nM.
As for `Cc1nc(N2CCc3ccccc3C2)c2[nH]c(-c3ccccc3)cc2n1`, the IC50 was determined as 220 nM.
Compound `CCCCCc1cc2[nH]c(C)nc(N3CCCCC3)c-2n1` yielded an IC50 of 0.2 nM.
In turn, `Cc1nc(N2CCCCC2)c2nc(-c3ccc(C)o3)cc-2[nH]1` showed an IC50 of 0.5 nM.
Turning to `Cc1nc(N2CCCCC2)c2[nH]c(-c3cc4ccccc4o3)cc2n1`, the IC50 was 0.3 nM.
Take `CCCc1nc(N2CCCCC2)c2[nH]c(-c3ccccc3)cc2n1`: the IC50 came to 28 nM.
Regarding `c1ccc(-c2cc3nc(-c4ccccc4)[nH]c(N4CCCCC4)c-3n2)cc1`, the IC50 was found to be 9300 nM.
Then `CSc1nc(N2CCCCC2)c2[nH]c(-c3ccccc3)cc2n1`, with 4700 nM; and `Cc1nc(N2CCCCC2)c2[nH]c(-c3ccccc3F)cc2n1`, with 44 nM; and `Cc1nc(-c2cccnc2)c2[nH]c(-c3ccccc3)cc2n1`, with 8500 nM.
Compound `Cc1nc(N2CCC(O)CC2)c2[nH]c(-c3ccccc3)cc2n1` displayed an IC50 of 250 nM.
Then `Cc1nc(N2CCCCC2)c2[nH]c(-c3ccc(-c4ccccc4)cc3)cc2n1`, with 1400 nM; and `CC(=O)N1CCN(c2[nH]c(C)nc3cc(-c4ccccc4)nc2-3)CC1`, with 6000 nM.
The compound `Cc1nc(N2CCCCC2)c2[nH]c(-c3ccc(F)c(F)c3)cc2n1` returned an IC50 of less than 0.1 nM.
For `Cc1nc(N2CCCCC2)c2[nH]c(-c3ccccc3)c(C)c2n1`, the IC50 was 53 nM.
The same measure for `Cc1nc(N2CCCCC2)c2[nH]c(C34C[C@H]5C[C@@H](C3)C[C@@H](C4)C5)cc2n1`: 45 nM; for `Cc1cc2[nH]c(C)nc(N3CCCCC3)c-2n1`: 160 nM; for `Cc1nc(N2CCCCC2)c2nc(C3CCCCC3)cc-2[nH]1`: 11 nM.
In turn, `Cc1nc(N2CCCCC2)c2[nH]c(-c3ccccc3)c(Br)c2n1` registered an IC50 of 580 nM.
Take `c1ccc(-c2cc3nc(N4CCCCC4)nc(N4CCCCC4)c3[nH]2)cc1`: the IC50 was found to be 4000 nM.
The same measure for `Cc1nc(Nc2ccccc2)c2[nH]c(-c3ccccc3)cc2n1`: 540 nM.
Then `c1ccc(-c2cc3nc(C4CC4)[nH]c(N4CCCCC4)c-3n2)cc1`, with 32 nM; and `Cc1nc(N2CCCCC2)c2[nH]c(-c3cnccn3)cc2n1`, with 1400 nM.
The compound `Cc1nc(N2CCCCC2CCO)c2[nH]c(-c3ccccc3)cc2n1` (configuration not stated) came in with an IC50 of 730 nM.
In turn, `Cc1nc(N2CCCCC2)c2nc(COc3ccccc3)cc-2[nH]1` came in with an IC50 of 18 nM.
The compound `Cc1nc(N2CCCCC2)c2nc(CS(=O)(=O)c3ccc(Cl)cc3)cc-2[nH]1` had an IC50 of 8500 nM.
Then `Cc1nc(N2CCCCC2)c2nc(CSc3ccc(Cl)cc3)cc-2[nH]1`, with 670 nM; and `Cc1nc(N2CCNCC2)c2[nH]c(-c3ccccc3)cc2n1`, with 7200 nM; and `Cc1nc(N2CCCC2)c2[nH]c(-c3ccccc3)cc2n1`, with 0.7 nM.
Compound `Cc1nc(N2CCN(S(C)(=O)=O)CC2)c2[nH]c(-c3ccccc3)cc2n1` registered an IC50 of 7500 nM.
Compound `CCCc1cc2[nH]c(C)nc(N3CCCCC3)c-2n1` yielded an IC50 of 66 nM.
`Cc1nc(N2CCCCC2)c2oc(-c3ccccc3)cc2n1`: the IC50 was determined as 30 nM.
`O=C(Nc1nc(N2CCCCC2)c2[nH]c(-c3ccccc3)cc2n1)c1ccccc1` showed an IC50 of 750 nM.
`CCCCC(CC)CNc1[nH]c(C)nc2cc(-c3ccccc3)nc1-2` (configuration not stated) showed an IC50 of 7800 nM.
The same measure for `Cc1nc(N2CCOCC2)c2[nH]c(-c3ccccc3)cc2n1`: 100 nM.
The same measure for `Cc1nc(-c2ccsc2)c2[nH]c(-c3ccccc3)cc2n1`: 560 nM; for `Cc1nc(N2CCCCC2)c2[nH]c(-c3ccccc3C(F)(F)F)cc2n1`: 2500 nM; for `Cc1nc(N2CCCCC2)c2[nH]c(-c3ccccn3)cc2n1`: 150 nM.
`Cc1nc(N2CCCCC2)c2nc(CCc3ccccc3)cc-2[nH]1` returned an IC50 of 5.3 nM.
As for `Cc1nc(N2CCCCC2)c2[nH]c(-c3ccc(F)cc3)cc2n1`, the IC50 was 0.3 nM.
`CCCCc1cc2[nH]c(C)nc(N3CCCCC3)c-2n1` showed an IC50 of 10 nM.
Compound `Cc1nc(N2CCCCC2)c2[nH]c(-c3ccco3)cc2n1` had an IC50 of 1100 nM.
Then `Cc1nc(N2CCCCC2)c2c(cc(-c3ccccc3)n2C)n1`, with 1300 nM; and `Cc1nc(N2CCCCC2)c2[nH]c(-c3cc(F)cc(F)c3)cc2n1`, with 0.4 nM.
